Assay results: publication PMC2921709 (ChemMedChem, 2010)

How the values were obtained:
MCF-7 = assay: MTT growth inhibition, MCF-7 breast adenocarcinoma cells; assay type: cell-based, human; conditions: Homo sapiens, MCF7, 72 h, read-out: GI50 MCF-7
In short: (§1)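 Cells seeded at 8 × 10^3 per well in 96-well plates and held 18 h at 37 °C, 5% CO2. Medium then replaced with test compound in complete medium at various concentrations for 72 h continuous exposure. Viability read by MTT. GI50 is the concentration giving 50% proliferation inhibition, from dose–response curves; mean ± SE of ≥3 independent experiments. Media: leukemia lines in RPMI-1640; solid-tumour lines in DMEM with penicillin G 115 U mL−1, streptomycin and 10% FBS.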

Jurkat cells [1] = assay: Flow cytometric cell-cycle analysis; assay type: cell-based, human; conditions: for effect on cell-cycle progression (G2/M arrest, in words): 24 h treatment
In short: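 Jurkat cells in exponential growth, 5 × 10^5 per sample, exposed to test compound at various concentrations for 24 h. Cells fixed in ice-cold 70% ethanol, treated with lysis buffer containing RNase A and 0.1% Triton X-100, then stained with PI. DNA content measured by flow cytometry and phases assigned from DNA histograms. Mean ± SEM of two independent experiments.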

[2] = test system: Bovine brain tubulin (colchicine site); assay: Inhibition of [3H]colchicine binding to tubulin; conditions: tubulin 1 μM, [3H]colchicine 5 μM; for Colchicine Binding Inhibition [%], 5 μM: compound 5 μM
K562 = assay: MTT growth inhibition, K562 chronic myelogenous leukemia cells; assay type: cell-based, human; conditions: Homo sapiens, K562, 72 h, read-out: GI50 K562
In short: as §1

ARO = assay: MTT growth inhibition, ARO anaplastic thyroid cells; assay type: cell-based, human; conditions: Homo sapiens, Thyroid cell, 72 h, read-out: GI50 ARO
In short: as §1

IGROV = assay: MTT growth inhibition, IGROV ovarian cancer cells; assay type: cell-based, human; conditions: Homo sapiens, IGROV, 72 h, read-out: GI50 IGROV
In short: as §1

HT-29 = assay: MTT growth inhibition, HT-29 colon adenocarcinoma cells; assay type: cell-based, human; conditions: Homo sapiens, HT-29, 72 h, read-out: GI50 HT-29
In short: as §1

leukemia cells = assay: MTT growth inhibition, leukemia cell lines; assay type: cell-based, human; conditions: 72 h; for GI50: Homo sapiens, read-out: GI50, leukemia cells
In short: as §1

HL-60 = assay: MTT growth inhibition, HL-60 promyelocytic leukemia cells; assay type: cell-based, human; conditions: Homo sapiens, HL-60, 72 h, read-out: GI50 HL-60
In short: as §1

Bcl-2 in Jurkat cells = assay: Flow cytometric analysis of Bcl-2 expression; assay type: cell-based, human; conditions: 24 and 48 h, flow cytometry
In short: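 Jurkat cells incubated with test compound for 24 and 48 h, then pelleted and permeabilised with a Fix&Perm kit. Labelled with FITC-conjugated anti-Bcl-2 monoclonal antibody, washed and analysed by flow cytometry. Mean ± SEM of two independent experiments.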

Jurkat cells [3] = assay: Annexin V-FITC/PI apoptosis assay; assay type: cell-based, human; conditions: 24 h treatment
In short: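 Jurkat cells exposed to test compound at various concentrations for 24 or 48 h, then harvested. Co-labelled with annexin V–FITC and PI and analysed by flow cytometry (excitation 488 nm; emission 525 and 585 nm). Reported as mean percentage of annexin-V-positive cells ± SEM, three independent experiments.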

Jurkat = assay: MTT growth inhibition, Jurkat T-leukemia cells; assay type: cell-based, human; conditions: Homo sapiens, Jurkat, 72 h, read-out: GI50 Jurkat
In short: as §1

Hep G2 = assay: MTT growth inhibition, HepG2 hepatoma cells; assay type: cell-based, human; conditions: Homo sapiens, HepG2, 72 h, read-out: GI50 Hep G2
In short: as §1

solid tumor cells = assay: MTT growth inhibition, solid tumor cell lines; assay type: cell-based; conditions: Homo sapiens, 72 h, read-out: GI50, solid tumor cells
In short: as §1

[4] = test system: caspase-3 in Jurkat cells; assay: Caspase-3 activation by flow cytometry; assay type: cell-based, human; conditions: time- and concentration-dependent
Jurkat cells [5] = assay: Mitochondrial membrane potential; assay type: cell-based, human; conditions: 0.5 and 0.1 μM, 24 and 48 h
In short: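 After treatment, Jurkat cells were pelleted and resuspended in HBSS containing JC-1, then kept 10 min at 37 °C. They were spun again, taken up in HBSS and read by flow cytometry. Polarised mitochondria give red JC-1 aggregates (590 nm); depolarisation gives green monomers (530 nm).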

Bovine brain tubulin = assay: Inhibition of tubulin polymerization; assay type: biochemical; conditions: read-out: Tubulin Assembly IC50; tubulin 10 μM; 20 min incubation; ± SD
ML2 = assay: MTT growth inhibition, ML-2 myeloid leukemia cells; assay type: cell-based, human; conditions: Homo sapiens, ML-2, 72 h, read-out: GI50 ML2
In short: as §1

RS 4;11 = assay: MTT growth inhibition, RS 4; assay type: cell-based, human; conditions: Homo sapiens, RS4-11, 72 h, read-out: GI50 RS 4;11
In short: as §1

Jurkat cells [6] = assay: Mitochondrial ROS production; assay type: cell-based, human; conditions: 24 and 48 h
In short: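 Jurkat cells treated with test compound for 24 or 48 h, pelleted, then loaded in HBSS with hydroethidine (HE) or H2-DCFDA for 30 min at 37 °C. Cells re-pelleted into HBSS and read by flow cytometry: 488 nm excitation, emission 585 nm (HE) and 530 nm (DCF). Fluorescence intensity given as % of untreated control; mean ± SEM, three independent experiments.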

HeLa = assay: MTT growth inhibition, HeLa cervix carcinoma cells; assay type: cell-based, human; conditions: Homo sapiens, HeLa, 72 h, read-out: GI50 HeLa
In short: as §1

[7] = test system: panel of human tumor cell lines; assay: MTT growth inhibition, whole panel of human tumor cell lines; assay type: cell-based; conditions: 72 h, read-out: GI50, all cell lines tested
In short: as §1

| SMILES | GI50 (MCF-7) [nM] | Colchicine Binding Inhibition [%], 5 μM [2] [%] | GI50 (K562) [nM] | GI50 (IGROV) [nM] | GI50 (HT-29) [nM] | GI50 (leukemia cells) [nM] | GI50 (HL-60) [nM] | GI50 (Jurkat) [nM] | GI50 (Hep G2) [nM] | GI50 (solid tumor cells) [nM] | IC50 (Bovine brain tubulin) [nM] | GI50 (ML2) [nM] | GI50 (HeLa) [nM] | effect on cell-cycle progression (G2/M arrest, in words) (Jurkat cells [1]) | GI50 (ARO) [nM] | Bcl-2 expression, in words (Bcl-2 in Jurkat cells) | induction of apoptotic (annexin-V-positive) cells, in words (Jurkat cells [3]) | caspase-3 activation, in words [4] | percentage of cells with low ΔΨmt (JC-1), in words (Jurkat cells [5]) | GI50 (RS 4;11) [nM] | further results |
| --- | --- | --- | --- | --- | --- | --- | --- | --- | --- | --- | --- | --- | --- | --- | --- | --- | --- | --- | --- | --- | --- |
| CCn1cc(C#N)c2c3c(=O)cc(-c4ccccc4)[nH]c3ccc21 [Compound 21, 3-Ethyl-9-oxo-7-phenyl-6,9-dihydro-3H-pyrrolo[3,2-f]quinoline-1-carbonitrile] | > 50000 | – | 460 ± 8 | > 50000 | > 50000 | – | 210 ± 10 | 300 ± 10 | > 50000 | > 50000 | – | 550 ± 30 | > 50000 | – | > 50000 | – | – | – | – | 130 ± 20 | activity in the leukemia lines (concentration level, in words) (leukemia cells; MTT): sub-micromolar |
| O=c1c(-c2ccccc2)c[nH]c2ccc3[nH]ccc3c12 [Compound 33, 8-Phenyl-3H-pyrrolo[3,2-f]quinolin-9(6H)-one] | – | – | > 50000 | – | > 50000 | – | > 50000 | – | > 50000 | – | – | > 50000 | > 50000 | – | > 50000 | – | – | – | – | – | GI50 [7]: > 50000 nM |
| CCn1ccc2c3c(=O)c(-c4ccccc4)c[nH]c3ccc21 [Compound 34, 3-Ethyl-8-phenyl-3H-pyrrolo[3,2-f]quinolin-9(6H)-one] | – | – | > 50000 | – | > 50000 | – | > 50000 | – | > 50000 | – | – | > 50000 | > 50000 | – | > 50000 | – | – | – | – | – | GI50 [7]: > 50000 nM |

Stronger by GI50 (K562), values ahead:

| GI50 (MCF-7) [nM] | Colchicine Binding Inhibition [%], 5 μM [2] [%] | GI50 (K562) [nM] | GI50 (IGROV) [nM] | GI50 (HT-29) [nM] | GI50 (leukemia cells) [nM] | GI50 (HL-60) [nM] | GI50 (Jurkat) [nM] | GI50 (Hep G2) [nM] | GI50 (solid tumor cells) [nM] | IC50 (Bovine brain tubulin) [nM] | GI50 (ML2) [nM] | GI50 (HeLa) [nM] | SMILES | effect on cell-cycle progression (G2/M arrest, in words) (Jurkat cells [1]) | GI50 (ARO) [nM] | Bcl-2 expression, in words (Bcl-2 in Jurkat cells) | induction of apoptotic (annexin-V-positive) cells, in words (Jurkat cells [3]) | caspase-3 activation, in words [4] | percentage of cells with low ΔΨmt (JC-1), in words (Jurkat cells [5]) | GI50 (RS 4;11) [nM] | further results |
| --- | --- | --- | --- | --- | --- | --- | --- | --- | --- | --- | --- | --- | --- | --- | --- | --- | --- | --- | --- | --- | --- |
| 580 ± 180 | 75 ± 4 | 190 ± 60 | 620 ± 150 | 480 ± 80 | 0.5 to 10 | 2 ± 0.1 | 0.5 ± 0.01 | 520 ± 100 | 400 to 1400 | 750 ± 40 | 5 ± 2 | 450 ± 100 | CCOC(=O)CCn1ccc2c3c(=O)cc(-c4ccccc4)[nH]c3ccc21 [Compound 11, Ethyl 3-(9-oxo-7-phenyl-6H-pyrrolo[3,2-f]quinolin-3(9H)-yl)propanoate] | clear G2/M arrest pattern in a concentration-dependent manner | 550 ± 150 | decrease Bcl-2 expression | remarkable induction of apoptotic cells | activate caspase-3 | significant increase in the percentage of cells with low ΔΨmt | 2 ± 0.4 | G2/M cell population (Jurkat cells [1]; 24 h, 0.06 μM, control 9.4 %): 77%; S-phase cells (Jurkat cells [1]; 24 h, 0.06 μM, control 43 %): 20%; G1 cells (Jurkat cells [1]; 24 h, 0.06 μM, control 47 %): 3%; Colchicine Binding Inhibition [%], 1 μM ([2]; compound 1 μM): 44 ± 6%; ROS production (HE, H2-DCFDA), in words (Jurkat cells [6]): induced the production of ROS relative to control cells |
| 1400 ± 500 | 30 ± 4 | 30 ± 7 | 850 ± 200 | 450 ± 100 | 0.5 to 10 | 2 ± 0.1 | 3 ± 0.1 | 950 ± 150 | 400 to 1400 | 1400 ± 200 | 10 ± 2 | 400 ± 50 | COc1cc(Cn2ccc3c4c(=O)cc(-c5ccccc5)[nH]c4ccc32)cc(OC)c1OC [Compound 12, 7-Phenyl-3-(3,4,5-trimethoxybenzyl)-3H-pyrrolo[3,2-f]quinolin-9(6H)-one] | clear G2/M arrest pattern in a concentration-dependent manner | 580 ± 150 | decrease Bcl-2 expression | remarkable induction of apoptotic cells | activate caspase-3 | significant increase in the percentage of cells with low ΔΨmt | 1 ± 0.1 | arrest in G2/M phase (cell population) (Jurkat cells [1]; 24 h, 0.25 μM, control 9.4 %): 65%; Colchicine Binding Inhibition [%], 50 μM ([2]; compound 50 μM): 56 ± 2%; ROS production (HE, H2-DCFDA), in words (Jurkat cells [6]): induced the production of ROS relative to control cells |
